Screens deposited in PubChem BioAssay by several laboratories.
The list is not random: actives were taken first. Their share in the collection is about 3.7%.
OX1R antag-1: OX1R (HCRTR1) antagonists, primary screen, fluorescence, CHO/OX1R cells, Fluo-8 calcium, orexin A | Orexin/Hypocretin receptor type 1 (Homo sapiens), O43613 | Fluo-8 calcium fluorescence | inhibition, % at 5 µM | actives 0.43% (n = 330,000) | AID 434989, 2010;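 active = inhibition above its plate's threshold, mean inhibition of all tested compounds on the plate plus 3 SD, cut at about 37% in these data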
GPR7 antag: GPR7 receptor antagonists, primary screen, cell-based, fluorescence, single concentration; AID 1861, 2009; GPR7-expressing cells, fluorescence antagonist assay; actives 1.1% (n = 290,000); Neuropeptides B/W receptor type 1 (Homo sapiens), P48145; inhibition, % at 4.4 µM; in the data active = inhibition above about 16%, passing the limit was not always enough;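 note: cells stimulated with the agonist NPW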
Target sequence (P48145 whole entry, looked up): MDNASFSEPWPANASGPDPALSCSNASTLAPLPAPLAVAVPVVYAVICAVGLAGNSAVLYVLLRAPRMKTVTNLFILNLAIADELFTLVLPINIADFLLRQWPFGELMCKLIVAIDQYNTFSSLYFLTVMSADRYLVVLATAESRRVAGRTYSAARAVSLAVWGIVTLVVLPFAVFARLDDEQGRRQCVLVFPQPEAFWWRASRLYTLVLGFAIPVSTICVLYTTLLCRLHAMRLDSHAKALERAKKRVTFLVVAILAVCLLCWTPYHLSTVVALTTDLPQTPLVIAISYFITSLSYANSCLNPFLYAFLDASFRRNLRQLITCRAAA
PGE2 EP2 inh: human EP2 receptor antagonists, primary screen, TR-FRET cAMP, C6 glioma cells; Prostaglandin E2 receptor EP2 subtype (Homo sapiens), P43116; C6 glioma cells expressing human EP2; cells stimulated with saturating PGE2; inhibition, % at 25 µM; actives 0.52% (n = 260,000);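 active = percent inhibition above 40 after rounding to a whole number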;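 note: rat C6 glioma host cells with rolipram phosphodiesterase inhibitor present; the protocol text gives 20 µM as final concentration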
Target sequence (P43116 whole entry, looked up): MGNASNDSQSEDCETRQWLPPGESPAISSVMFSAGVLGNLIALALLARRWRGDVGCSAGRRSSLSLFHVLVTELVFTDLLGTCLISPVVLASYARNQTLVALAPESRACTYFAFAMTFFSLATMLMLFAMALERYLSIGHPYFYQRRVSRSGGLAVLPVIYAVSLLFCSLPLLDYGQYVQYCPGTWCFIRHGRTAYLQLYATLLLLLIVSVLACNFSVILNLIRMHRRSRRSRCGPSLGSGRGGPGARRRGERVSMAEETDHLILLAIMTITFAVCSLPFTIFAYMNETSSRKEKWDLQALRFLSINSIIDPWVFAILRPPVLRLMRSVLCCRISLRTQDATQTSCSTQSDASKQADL
OX1R antag-2: antagonists of human orexin 1 receptor (OX1R) | Orexin/Hypocretin receptor type 1 (Homo sapiens), O43613 | OX1R-expressing cells, FRET antagonist read-out | AID 485270, 2010 | inhibition, % at 6.6 µM | actives 1.8% (n = 330,000); in the data active = inhibition mostly above about 38%, no sharp cut-off; inactive = mostly below about 40%
EP2 mod: EP2 receptor modulators, cAMP readout, primary screen, cell-based, HTRF cAMP, PGE2 stimulation. EP2-expressing cells, cAMP HTRF FRET, PGE2 co-stimulation. induction, % at 25 µM. actives 0.83% (n = 260,000). Prostaglandin E2 receptor EP2 subtype (Homo sapiens), P43116. AID 940, 2007;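 active = compounds whose cAMP rise, as percent of the full-agonist control response, exceeds 60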;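 note: rat C6 glioma line stably carrying human EP2 under a CMV promoter; the protocol text gives 20 µM as final concentration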
CHO parental Ca: ATP-evoked calcium signal inhibitors, parental CHO, primary screen, counter-screen for OX1R antagonist project, cell-based, fluorescence, Fluo-8 calcium dye; inhibition, % at 5.6 µM; actives 0.63% (n = 330,000); parental CHO-K1, ATP-induced calcium, Fluo-8 fluorescence;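 active = inhibition above that plate's mean sample inhibition plus 3 SD, cut at about 26% in these data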
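Test system: parental CHO cells; detection: calcium-sensitive Fluo-8 fluorescence; evaluation: percent inhibition of calcium signal; also added: ATP as calcium-mobilizing challenge; repeats: one well per compound; control set: ATP-challenged DMSO wells low, unchallenged DMSO wells high; compound: single nominal dose of 5.6 µM per compound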
EP2 confirm: cAMP induction in EP2, EP4, beta2-AR and parental cells, confirmation, counter-screen for EP2 modulator project, cell-based, five parallel assays, C6 glioma, HEK293; shares compounds with EP2 mod; cAMP HTRF induction; plus low (about EC15) PGE2 agonist; calls only at 20 µM (by protocol); actives 47% (n = 1,300); AID 1080, 2008;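 active = cAMP induction above 50% in the main assay while under 30% in all four parallel counter assays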;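 note: rat C6 glioma cells stably expressing human EP2 receptor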
A number is an active result; i = inactive; nt = no result given; + = active, no number; ! = not active in a repeat.

SMILES	OX1R antag-1	GPR7 antag	PGE2 EP2 inh	OX1R antag-2	EP2 mod	CHO parental Ca	EP2 confirm
Cc1ccc(C)n1-c1sc2c(c1C#N)CCCC2	i	i	i	i	63	i	+
O=C(O)C/C(=C\c1cc(Cl)c2c(c1)OCO2)c1nc2ccccc2s1	i	i	nt	i	nt	i	nt
C=CCC(=O)OCCCCCCOc1ccc(C(=O)O)cc1	i	i	i	i	67	i	i
Cc1ccc(CSc2ncnc3c2cnn3Cc2ccccc2)cc1C	i	i	i	i	66.5	i	i
N#CCSc1nc2c(c(C3CC=CCC3)c1C#N)CCC2 (stereo unspecified)	i	i	i	i	78	i	+
CCOc1cc(/C=N\NC(=O)c2ccc(NC(=O)C(C)(C)C)cc2)ccc1OC(=O)c1ccc(C)cc1	i	i	i	i	i	i	nt
CCn1ncc(Cl)c1C(=O)Nc1cc(Cl)ccc1Cl	i	i	i	i	70	i	+
O=C(O)COc1ccc(/C=C/c2ccc3cccc([N+](=O)[O-])c3n2)cc1	i	i	i	i	89.2	i	+
O=C(/C=C/c1ccccc1Cl)Nn1cnc2ccccc2c1=O	i	i	i	i	i	i	nt
COc1ccccc1CNc1cc(C)ccc1C	i	i	i	i	66	i	i
CCc1nc(N2CCC(C)CC2)c2oc3ccccc3c2n1	i	i	i	i	70	i	i
C=CCn1c(SCC(N)=O)nc(C)cc1=O	i	i	i	i	68	i	i
O=C(N/N=C/c1ccc[nH]1)c1ccccc1OCc1ccccc1Cl	i	i	i	i	66	i	+
COc1ccc(CCN(Cc2nc(-c3ccccc3)no2)Cc2nc(-c3ccccc3)no2)cc1OC	i	i	i	i	i	i	i
Cc1noc(NS(=O)(=O)c2ccc(NC(=O)CCC3CCCCC3)cc2)c1C	i	i	i	i	i	i	nt
CCOC(=O)c1cc(CC)sc1NC(=O)c1ccc2c(c1)OCCO2	i	i	i	i	69	i	+
Cn1c(/C=C/N(Cc2ccccc2)c2ccccc2)c([N+](=O)[O-])c(=O)n(C)c1=O	i	i	i	i	67.8	i	+
C/C(=N\N(Cc1ccccc1)c1ccccc1)c1ccncc1	i	i	i	i	75	i	+
CCc1nc2c(cnn2-c2ccc(Cl)cc2)c(=O)n1-c1ccc(OC)cc1	i	i	i	i	81	i	i
COc1ccc(-c2cc(C(F)(F)F)nc(NC3CCCC3)n2)cc1OC	i	i	i	i	68	i	i
COc1cc(/C=C/c2ccc3cccc([N+](=O)[O-])c3n2)ccc1OCC(=O)O	i	i	i	i	73.3	i	+
CN(CC(=O)Nc1ccccc1Oc1ccccc1)Cc1ccccc1F	i	i	i	i	67	i	+
CCOC(=O)c1c(C)oc2c1c(CN1CCN(CCO)CC1)c(O)c1ccccc12	nt	i	i	nt	i	nt	nt
CCOc1ccc(NC(=O)CN2CCN(CC(=O)Nc3cccc(F)c3)CC2)cc1	i	i	i	i	i	i	nt
CCCC(=O)c1ccc(N2CCCC2)c(F)c1	i	i	i	i	i	i	nt
SMILES	OX1R antag-1	GPR7 antag	PGE2 EP2 inh	OX1R antag-2	EP2 mod	CHO parental Ca	EP2 confirm
COc1c(Cl)cc(Cl)cc1C(=O)n1nc(C)cc1C	i	i	i	i	74	i	i
O=C(O)c1nc2nc(Cl)c(Cl)nc2[nH]1	i	i	i	i	63!	i	i
O=C(Oc1ccc(Cl)cc1)c1ccco1	nt	nt	i	nt	i	nt	nt
CCOC(=O)c1c(NC(=O)c2ccc(Br)o2)sc(C)c1CC	i	i	i	i	74	i	+
Cc1ccc(S(=O)(=O)n2c3ccc(F)cc3c3nc(C)sc32)cc1	i	i	i	i	95	i	+
CC1(C(=O)NC2CCCCC2)CCC(=O)N1Cc1cccs1 (stereo unspecified)	i	i	i	i	i	i	nt
O=C(NC(=O)N1CCCc2ccccc21)c1ccccc1	i	i	i	i	i	i	nt
COc1cc(OC)cc(C(=O)N(Cc2cc3cc(C)ccc3[nH]c2=O)C(C)C)c1	i	i	i	i	i	i	nt
N#CCCSc1ncnc2c1oc1ccccc12	i	i	i	i	66	i	i
CCc1cc2cccc(C)c2nc1SCC(=O)N1CCCC1	nt	nt	i	nt	65	nt	nt
Cc1oc(-c2ccccc2)cc1C(=O)Nc1cccc(/C=C/C(=O)O)c1	nt	i	i	nt	92	nt	+
Cc1cc(-c2cccc([N+](=O)[O-])c2)nc2ccccc12	i	i	i	69	i	i	nt
CC(=O)Nc1ccc(NC(=O)CSC2=NS(=O)(=O)c3cc(Cl)ccc3N2)cc1	i	nt	nt	i	nt	i	nt
CCCCNc1nc(N(C)c2ccccc2)nc(-n2ccnc2)n1	i	i	i	i	77	i	+
Cc1nc2ccccc2nc1SCC(=O)N1CCC(C)CC1	i	i	i	i	65	i	i
Nc1oc2ccc(F)cc2c(=O)c1C=O	i	i	i	i	i	i	nt
CCOc1nc(C)cc(C)c1S(=O)(=O)c1ccc(Cl)cc1	i	i	i	i	81	i	+
Cc1onc(-c2ccccc2Cl)c1C(=O)Nc1ccc(-c2cn3cccnc3n2)cc1	i	i	i	46	i	i	nt
COc1cccc(-c2nc(N3CC(C)CC(C)C3)c3ccccc3n2)c1O (stereo unspecified)	nt	i	nt	nt	69.7	nt	+
COc1ccc(CC(=O)N2CCC(c3nc(C)ncc3-c3cc(C)no3)CC2)cc1	nt	nt	nt	nt	i	nt	nt
CNC(=S)N1N=C(c2ccc(Br)cc2)CC1c1ccc(N(C)C)cc1 (stereo unspecified)	i	i	i	i	i	i	nt
CCc1nc(SCCO)c2oc3ccccc3c2n1	i	i	i	i	i	i	nt
COC(=O)c1c(NC(=O)C(C)C)sc(C(=O)Nc2ccccc2)c1C	nt	nt	i	nt	i	nt	nt
CC(=O)O[C@H]1C[C@@H](OC(C)=O)C(C)(C)C2C[C@@H](OC(C)=O)[C@]3(C)C([C@H](OC(C)=O)C[C@@]4(C)[C@H](c5ccoc5)OC(=O)[C@H]5O[C@]543)[C@]21C (stereo partly specified)	nt	nt	i	nt	70	nt	+
